One data set concerns Liver microsome. Briefly: Drug metabolism in human liver microsomes assessed as formation of 3-(4-((6-methoxy-1-methyl-1H-benzo[d]imidazol-2-yl)methoxy)phenyl)-2-(methylthio)propanamide at 20 uM after 2 hrs by radio-HPLC/LC-MS/MS analysis in presence of NADPH-generating system/SAM. The format is ADME. On the technique in general: Liver microsomes are vesicles of endoplasmic reticulum, rich in cytochrome P450 enzymes.

For data set [1], the target named is T1, UDP-glucuronosyltransferase 1A1 (Homo sapiens, UniProt P22309).
T1 sequence (P22309 whole entry): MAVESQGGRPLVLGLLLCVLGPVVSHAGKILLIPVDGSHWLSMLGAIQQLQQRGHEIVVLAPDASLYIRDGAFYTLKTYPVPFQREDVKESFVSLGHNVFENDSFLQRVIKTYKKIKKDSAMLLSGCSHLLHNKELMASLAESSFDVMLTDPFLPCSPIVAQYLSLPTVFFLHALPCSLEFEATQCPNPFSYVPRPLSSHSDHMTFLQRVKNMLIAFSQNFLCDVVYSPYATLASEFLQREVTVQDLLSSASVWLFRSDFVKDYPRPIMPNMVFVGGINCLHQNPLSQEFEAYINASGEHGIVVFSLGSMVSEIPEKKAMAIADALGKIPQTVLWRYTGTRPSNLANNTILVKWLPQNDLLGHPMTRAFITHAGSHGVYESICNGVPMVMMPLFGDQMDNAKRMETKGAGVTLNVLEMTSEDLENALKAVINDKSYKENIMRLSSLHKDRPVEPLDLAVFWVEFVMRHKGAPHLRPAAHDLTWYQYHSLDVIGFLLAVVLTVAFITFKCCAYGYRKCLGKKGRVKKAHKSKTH
Briefly: Activity of human UGT1A1 expressed in microsomes isolated from baculovirus infected insect cell assessed as enzyme-mediated (2S,3S,4S,5R,6R)-6-((1-carboxy-2-(4-((6-methoxy-1-methyl-1H-benzo[d]imidazol-2-yl)methoxy)phenyl)ethylthio)carbonylamino)-3,4,5-trihydroxytetrahydro-2H-pyran-2-carboxylic acid formation at 20 uM after 4 hrs by radio-HPLC/LC-MS/MS analysis in presence of UDPGA. It is filed as ADME. The essentials: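 Alamethicin (50 μg/mg protein, 15 min on ice) pretreated expressed human UGT microsomes (1 mg/ml protein) from baculovirus-infected insect cells. Incubation with [¹⁴C]rivoglitazone (20 μM) in 100 mM Tris-HCl (pH 7.5) with 10 mM MgCl₂, started by 5 mM UDPGA, 4 h at 37°C with shaking. UGT insect-cell control supersomes were run alongside. Acetonitrile stop, concentrated supernatant analysed by radio-HPLC, LC-MS and LC-MS/MS.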

The target of data set [2] is T2, UDP-glucuronosyltransferase 1A8 (Homo sapiens, UniProt Q9HAW9).
T2 sequence (Q9HAW9 whole entry): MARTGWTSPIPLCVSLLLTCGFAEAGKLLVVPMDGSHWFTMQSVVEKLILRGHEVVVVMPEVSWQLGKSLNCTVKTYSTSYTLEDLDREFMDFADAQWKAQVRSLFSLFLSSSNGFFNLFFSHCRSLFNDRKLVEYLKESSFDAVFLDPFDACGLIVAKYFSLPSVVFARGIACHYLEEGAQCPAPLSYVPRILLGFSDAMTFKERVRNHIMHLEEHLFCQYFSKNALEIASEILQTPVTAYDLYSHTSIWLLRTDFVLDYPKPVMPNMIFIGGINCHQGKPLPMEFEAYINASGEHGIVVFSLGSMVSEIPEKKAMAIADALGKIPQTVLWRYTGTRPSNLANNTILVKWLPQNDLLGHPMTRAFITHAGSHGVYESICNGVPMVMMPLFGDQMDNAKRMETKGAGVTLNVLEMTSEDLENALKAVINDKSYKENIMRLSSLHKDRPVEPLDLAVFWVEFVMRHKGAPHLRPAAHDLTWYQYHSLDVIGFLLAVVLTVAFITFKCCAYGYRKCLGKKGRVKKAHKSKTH
In words: Activity of human UGT1A8 expressed in microsomes isolated from baculovirus infected insect cell assessed as enzyme-mediated 2-mercapto-3-(4-((6-methoxy-1-methyl-1H-benzo[d]imidazol-2-yl)methoxy)phenyl)propanoic acid formation at 20 uM after 4 hrs by radio-HPLC/LC-MS/MS analysis in presence of UDPGA. It is filed as ADME.

A short description of data set [3]: Drug metabolism in cynomolgus monkey liver microsomes assessed as formation of 2-((4-((2,4-dioxothiazolidin-5-yl)methyl)phenoxy)methyl)-1-methyl-1H-benzo[d]imidazol-6-yl hydrogen sulfate at 20 uM by radio-HPLC/LC-MS/MS analysis. The format is ADME, Macaca fascicularis.
In data set [4] the target is T3, UDP-glucuronosyltransferase 1A3 (Homo sapiens, UniProt P35503).
T3 sequence (P35503 whole entry): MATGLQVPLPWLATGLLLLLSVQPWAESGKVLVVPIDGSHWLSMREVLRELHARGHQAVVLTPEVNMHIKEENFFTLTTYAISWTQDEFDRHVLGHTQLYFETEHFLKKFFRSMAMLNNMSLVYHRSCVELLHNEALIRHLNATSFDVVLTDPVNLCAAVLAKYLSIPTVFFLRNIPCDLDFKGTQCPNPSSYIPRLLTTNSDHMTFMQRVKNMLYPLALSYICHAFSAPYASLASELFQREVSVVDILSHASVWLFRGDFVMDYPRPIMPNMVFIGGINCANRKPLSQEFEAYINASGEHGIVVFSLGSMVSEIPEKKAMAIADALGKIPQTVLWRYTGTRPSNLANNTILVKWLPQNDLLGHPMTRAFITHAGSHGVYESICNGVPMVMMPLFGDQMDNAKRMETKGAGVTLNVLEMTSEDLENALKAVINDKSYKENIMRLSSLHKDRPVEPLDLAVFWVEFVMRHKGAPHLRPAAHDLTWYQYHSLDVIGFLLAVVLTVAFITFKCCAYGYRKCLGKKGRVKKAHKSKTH
Briefly: Activity of human UGT1A3 expressed in microsomes isolated from baculovirus infected insect cell assessed as enzyme-mediated 2-mercapto-3-(4-((6-methoxy-1-methyl-1H-benzo[d]imidazol-2-yl)methoxy)phenyl)propanamide formation at 20 uM after 4 hrs by radio-HPLC/LC-MS/MS analysis in presence of NADPH-generating system and NADPH-generating system/SAM in presence of UDPGA and UDPGA/SAM. The format is ADME.

Data set [5] can be described thus: Drug metabolism in monkey hepatocytes assessed as formation of 3-(4-((6-methoxy-1-methyl-1H-benzo[d]imidazol-2-yl)methoxy)phenyl)-2-(methylthio)propanoic acid at 30 uM after 3 hrs by radio-HPLC/LC-MS/MS analysis in presence of NADPH-generating system/SAM and UDPGA/SAM. As to conditions: cynomolgus monkey.

For `COc1ccc2nc(COc3ccc(C[14CH]4SC(=O)NC4=O)cc3)n(C)c2c1.Cl` (racemic), the Drug metabolism result in the data set on Liver microsome is reported as “metabolite_detected”; in data set [1], “metabolite_not_detected”; in data set [2], “metabolite_not_detected”; in data set [3], “metabolite_not_detected”; in data set [4], “metabolite_not_detected”; in data set [5], “metabolite_not_detected”.
